One data set relates to 3T3-L1. Kind of data set: Stimulation of adipogenesis in 3T3-L1 cells is expressed as concentration equivalent to the [ 1-14C] uptake counts after treatment with 0.2 ug/mL troglitazone. Type of data set: functional, Mus musculus. The method in brief: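 Mouse 3T3-L1 preadipocytes were grown to confluence on collagen-coated wells, then given differentiation medium (5% FBS, 100 ng/mL insulin, 0.1 mM IBMX, dexamethasone) plus compound (DMSO 0.1% v/v final) for 4 days. This was followed by maintenance medium (5% FBS, insulin) for 2 days. Cells were then pulsed 1 h with 7.4 kBq/mL [1-14C]acetic acid, washed, and counted by scintillation.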

In data set [1] the test system is Rattus norvegicus. Description: Heart wt absolute in two week oral toxicity test in male F344/DuCrj rats after 50 mg/kg dose. In kind it is functional. The method, boiled down:
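Seven-week-old male rats, n = 5/group, dosed by gavage at 50 mg/kg for 2 weeks as a suspension in 0.5% carboxymethylcellulose sodium in water; controls received vehicle alone. At termination rats were ether-anaesthetized and exsanguinated via the abdominal aorta, and the heart was excised and weighed. Relative weight = absolute weight/100 g final body weight. Mean ± SE; Student's t-test against control.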

For data set [2], the system named is Rattus norvegicus. Description: Relative wt in two week oral toxicity test in male F344/DuCrj rats after 50 mg/kg dose. Type of data set: functional. The method, boiled down: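 Seven-week-old male F344/DuCrj rats, n = 5/group; compound suspended in 0.5% carboxymethylcellulose sodium in water, given by gavage at 50 mg/kg for 2 weeks; controls got vehicle alone. At termination, ether anaesthesia and exsanguination via abdominal aorta; heart and major organs excised and weighed. Relative weight = organ weight/100 g final body weight; mean ± SE, Student's t-test vs control.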

Data set [3] can be described thus: The hypoglycemic activity in diabetic KK mice, activity expressed as % decrease in blood glucose (18 h). Type of data set: functional, Mus musculus. The method, boiled down:
(§1)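 Nonfasting diabetic KK mice, n = 3, received 1 mg/kg immediately after the first blood sampling and again 18 h later. Tail-vein plasma was taken 18 and 21 h after the first dose, and glucose was measured. Activity (%) = (control PG − treated PG)/control PG × 100; mean ± SEM.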

Data set [4] is described as follows: The hypoglycemic activity in diabetic KK mice, activity expressed as % decrease in blood glucose (21h). Type of data set: functional, Mus musculus. The method in brief: as §1
Data set [5] is described as follows: Area under the curve for fumarate salt was evaluated in F344 Rats. Type of data set: ADME, organism-based. To be noted: F344, rat, in vivo. The method, boiled down:
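Single oral dose of 25 mg/kg to F344 rats; AUC (µg·h/mL) reported as mean ± SEM, n = 3.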

In the case of `CN(CCOc1ccc(CC2SC(=O)NC2=O)cc1)c1ccccn1` (centres undefined) [ROSIGLITAZONE], the EC in the data set with 3T3-L1 came out at 0.09 µM. In the data set with Rattus norvegicus [1], the “Absolute heart weight, % of control” value was 119% and the Heart weight absolute worked out at 0.76 g. In the data set with Rattus norvegicus [2], this molecule registered a Control of 113% and a Relative of 0.36 g %. The Decrease in data set [3] was 21.7%. For the same molecule, in data set [4], the Decrease is recorded as 14.6%.

For `Cn1c(COc2ccc(CC3SC(=O)NC3=O)cc2)nc2cccnc21` (centres undefined), the EC in the data set with 3T3-L1 worked out at 0.13 µM. In the data set on Rattus norvegicus [1], the “Absolute heart weight, % of control” value is listed as 128% and the Heart weight absolute amounted to 0.78 g. In the data set on Rattus norvegicus [2], this molecule yielded a Control of 116% and a Relative of 0.36 g %. Besides, the Decrease in data set [4] stood at 27.6%.

With `Cn1c(COc2ccc(CC3SC(=O)NC3=O)cc2)nc2cc(Cl)cnc21` (centres undefined), the EC with 3T3-L1 is 0.16 µM. Further, in data set [4], the Decrease turned out to be 49.7%.

As to `O=C1NC(=O)C(Cc2ccc(OCc3nc4cccnc4n3Cc3ccc(Cl)cc3)cc2)S1` (centres undefined), the EC in the data set with 3T3-L1 stood at 0.71 µM. The Decrease in data set [4] is reported as -8.5%.

Turning to `Cn1c(CCCOc2ccc(CC3SC(=O)NC3=O)cc2)nc2cccnc21` (centres undefined), in the data set with 3T3-L1, the EC was found to be 0.081 µM. In addition, the results for the Decrease in data set [3] and in data set [4] were -3% and -9.3%, respectively.

With `CCOc1ccc2nc(COc3ccc(CC4SC(=O)NC4=O)cc3)n(C)c2n1` (centres undefined), the EC in the data set on 3T3-L1 came to 0.078 µM. The Decrease in data set [3] amounted to 29.7%; in data set [4], 23.6%.

In the case of `Cn1c(COc2ccc(CC3SC(=O)NC3=O)cc2)nc2ccc(O)nc21` (centres undefined), in the data set on 3T3-L1, the EC amounted to 1.98 µM. Moreover, the Decrease is reported as -30.6% in data set [3] and -3.2% in data set [4].

For the molecule `Cn1c(Oc2ccc(CC3SC(=O)NC3=O)cc2)nc2cccnc21` (centres undefined), in the data set on 3T3-L1, the EC came out at 1.35 µM. The Decrease in data set [3] is -7%; in data set [4] it was 3.6%.

With `COc1ccc2nc(COc3ccc(CC4SC(=O)NC4=O)cc3)n(C)c2n1.O=C(O)/C=C/C(=O)O` (centres undefined), the AUC in data set [5] was found to be 36400 ng·h/mL.

`Cc1ccnc2c1nc(COc1ccc(CC3SC(=O)NC3=O)cc1)n2C` (centres undefined): the EC with 3T3-L1 came out at 0.37 µM. Moreover, the Decrease in data set [3] is given as -18.2%; in data set [4], -6.9%.

Regarding `O=C1NC(=O)C(Cc2ccc(OCc3nc4cccnc4n3Cc3ccc(-c4ccccc4)cc3)cc2)S1` (centres undefined), the EC in the data set with 3T3-L1 is 0.92 µM. Further, the Decrease in data set [3] was 3.8%; in data set [4] it was 11.4%.

For the molecule `Cn1c(COc2ccc(CC3SC(=O)NC3=O)cc2)nc2cc(C(F)(F)F)cnc21` (centres undefined), the EC in the data set on 3T3-L1 was determined as 0.073 µM. For the same molecule, the Decrease is listed as -0.7% in data set [3] and -26.4% in data set [4].

With `O=C1NC(=O)C(Cc2ccc(OCc3nc4ccc[nH]c-4n3)cc2)S1` (centres undefined), in the data set with 3T3-L1, the EC turned out to be 8.18 µM. For the same molecule, the Decrease in data set [3] is 13.9%; in data set [4], 7.4%.

Regarding `Cn1c(CCOc2ccc(CC3SC(=O)NC3=O)cc2)nc2cccnc21` (centres undefined), the EC with 3T3-L1 was found to be 0.65 µM. Further, the results for the Decrease in data set [3] and in data set [4] were -5.6% and 13%, respectively.

For `O=C1NC(=O)C(Cc2ccc(OCc3nc4cccnc4n3-c3ccccc3)cc2)S1` (centres undefined), the EC in the data set with 3T3-L1 is 2.56 µM. Also, the Decrease in data set [3] is on record as 3.9%; in data set [4], -3.4%.

On to `Cn1c(COc2ccc(CC3SC(=O)NC3=O)cc2)nc2ccc(-c3ccccc3)nc21` (centres undefined), for which, in the data set with 3T3-L1, the EC is 0.36 µM. In addition, the results for the Decrease in data set [3] and in data set [4] were 15.5% and 38.1%, respectively.

On to `COc1ccc2nc(COc3ccc(CC4SC(=O)NC4=O)cc3)n(C)c2n1.Cl` (centres undefined), for which the EC in the data set with 3T3-L1 turned out to be 0.11 µM. Moreover, the AUC in data set [5] worked out at 141000 ng·h/mL. For the same molecule, in the data set on Rattus norvegicus [1], the “Absolute heart weight, % of control” value came out at 111% and the Heart weight absolute is 0.68 g. In the data set on Rattus norvegicus [2], the Control is 106% and the Relative amounted to 0.33 g %. The Decrease in data set [3] was 14.8%. Further, in data set [4], the Decrease came to 1%.

For the molecule `COc1ccc2nc(COc3ccc(CC4SC(=O)NC4=O)cc3)n(C)c2n1` (centres undefined), the EC in the data set with 3T3-L1 came to 0.08 µM. Also, the AUC in data set [5] amounted to 11900 ng·h/mL. Besides, the Decrease in data set [3] is on record as 3.6%; in data set [4] it was 2.9%.

In the case of `Cn1c(COc2ccc(CC3SC(=O)NC3=O)cc2)nc2cc(Br)cnc21` (centres undefined), the EC in the data set on 3T3-L1 turned out to be 0.34 µM. Moreover, in data set [4], the Decrease came out at 6.2%.

Regarding `Cn1c(COc2ccc(CC3SC(=O)NC3=O)cc2)nc2ccc(Sc3ccccc3)nc21` (centres undefined), the EC with 3T3-L1 stood at 0.067 µM. Besides, the Decrease is -21.2% in data set [3] and 14.7% in data set [4].

Consider `O=C1NC(=O)C(Cc2ccc(OCc3cn4ccccc4n3)cc2)S1` (centres undefined), for which, in the data set with 3T3-L1, the EC stood at 5.09 µM. Further, the Decrease came to 5.9% in data set [3] and 12.7% in data set [4].

For `Cn1c(COc2ccc(CC3SC(=O)NC3=O)cc2)nc2ccc(OCc3ccccc3)nc21` (centres undefined), in the data set on 3T3-L1, the EC worked out at 0.067 µM. In addition, the Decrease came to 20.3% in data set [3] and 18.8% in data set [4].

As to `CC(C)Oc1ccc2nc(COc3ccc(CC4SC(=O)NC4=O)cc3)n(C)c2n1` (centres undefined), the EC in the data set on 3T3-L1 came to 0.075 µM. Further, the Decrease in data set [3] is recorded as 14.6%; in data set [4] it was -0.2%.

In the case of `Cc1cc(C)c2nc(COc3ccc(CC4SC(=O)NC4=O)cc3)n(C)c2n1` (centres undefined), the EC in the data set with 3T3-L1 stood at 0.22 µM. For the same molecule, the Decrease in data set [3] and in data set [4] was 9.5% each time.

For the molecule `CCn1c(COc2ccc(CC3SC(=O)NC3=O)cc2)nc2cccnc21` (centres undefined), the EC with 3T3-L1 was 1.07 µM. Further, the Decrease is -19.5% in data set [3] and 2.4% in data set [4].

Consider `Cn1c(COc2ccc(CC3SC(=O)NC3=O)cc2)nc2ccc(Cl)nc21` (centres undefined), for which the EC with 3T3-L1 was 0.0009 µM. Moreover, in the data set with Rattus norvegicus [1], the “Absolute heart weight, % of control” value came out at 123% and the Heart weight absolute came out at 0.74 g. In the data set with Rattus norvegicus [2], this molecule displayed a Control of 116% and a Relative of 0.37 g %. The Decrease in data set [4] is recorded as 47.6%.

As a reminder, the AUC is concentration integrated over time.

The values are drawn from ChEMBL document CHEMBL1133611, “Molecular design, synthesis, and hypoglycemic activity of a series of thiazolidine-2,4-diones” (J Med Chem, 2000).
